This note sets out measurements from ChEMBL document CHEMBL1795318, “Development of tetrahydroisoquinoline-based hydroxamic acid derivatives: potent histone deacetylase inhibitors with marked in vitro and in vivo antitumor activities” (J Med Chem, 2011).

The target of series [1] is T1, Protein deacetylase HDAC6 (Homo sapiens, UniProt Q9UBN7).
T1 sequence (Q9UBN7 whole entry): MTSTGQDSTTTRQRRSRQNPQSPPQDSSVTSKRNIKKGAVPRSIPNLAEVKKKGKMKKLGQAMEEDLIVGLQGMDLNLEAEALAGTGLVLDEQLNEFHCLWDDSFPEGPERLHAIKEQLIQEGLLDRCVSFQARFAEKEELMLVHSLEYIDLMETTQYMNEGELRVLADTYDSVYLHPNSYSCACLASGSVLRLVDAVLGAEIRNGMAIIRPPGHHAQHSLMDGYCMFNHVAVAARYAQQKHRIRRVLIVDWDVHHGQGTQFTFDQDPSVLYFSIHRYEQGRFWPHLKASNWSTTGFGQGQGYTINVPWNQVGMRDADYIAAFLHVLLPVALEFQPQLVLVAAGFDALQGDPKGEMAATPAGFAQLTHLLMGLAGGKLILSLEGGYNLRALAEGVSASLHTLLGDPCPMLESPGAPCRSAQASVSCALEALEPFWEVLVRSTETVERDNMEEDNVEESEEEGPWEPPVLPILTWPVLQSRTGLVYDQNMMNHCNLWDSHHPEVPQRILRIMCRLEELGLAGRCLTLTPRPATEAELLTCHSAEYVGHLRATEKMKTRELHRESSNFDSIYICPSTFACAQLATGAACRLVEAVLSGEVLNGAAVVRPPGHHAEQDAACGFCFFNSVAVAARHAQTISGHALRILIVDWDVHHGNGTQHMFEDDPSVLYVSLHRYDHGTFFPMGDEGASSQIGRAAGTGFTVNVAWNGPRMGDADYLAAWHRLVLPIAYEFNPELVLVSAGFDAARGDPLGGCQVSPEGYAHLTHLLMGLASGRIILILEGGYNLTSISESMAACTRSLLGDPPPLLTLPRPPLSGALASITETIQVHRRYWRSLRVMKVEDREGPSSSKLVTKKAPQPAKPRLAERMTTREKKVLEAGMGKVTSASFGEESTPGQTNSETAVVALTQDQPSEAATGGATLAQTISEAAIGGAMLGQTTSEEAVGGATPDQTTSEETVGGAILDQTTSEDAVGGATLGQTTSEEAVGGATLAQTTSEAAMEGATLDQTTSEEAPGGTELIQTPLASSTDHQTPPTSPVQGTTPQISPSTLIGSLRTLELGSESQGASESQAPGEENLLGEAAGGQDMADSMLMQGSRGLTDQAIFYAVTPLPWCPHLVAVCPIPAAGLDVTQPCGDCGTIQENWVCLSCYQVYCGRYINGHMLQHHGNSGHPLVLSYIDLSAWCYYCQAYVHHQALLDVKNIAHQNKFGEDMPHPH
Briefly: Inhibition of HDAC6 in human HeLa cell nuclear extract after 30 mins by fluorescence microplate reader.

The next series concerns HeLa. Briefly: Cytotoxicity against human HeLa cells after 48 hrs by MTT assay. The format is functional, cell-based.
The next series addresses Histone deacetylase. Briefly: Inhibition of HDAC in human HeLa cell nuclear extract after 30 mins by fluorescence microplate reader. The series is classed as protein assay.
A further series deals with HL-60. In words: Cytotoxicity against human HL60 cells after 48 hrs by MTT assay. The series is classed as functional, cell-based. To be noted: HL-60, 48 h. (Tetrazolium assays rely on reduction of a dye to a coloured formazan, in cell work by metabolically active cells.)
The subject of series [2] is MDA-MB-231. In words: Antitumor activity against human MDA-MB-231 cells xenografted in athymic nude mouse assessed as tumor growth inhibition at 90 mg/kg, ip qd for 21 days. To be noted: route intraperitoneal. The format is functional.
For another series, the system named is K562. In words: Cytotoxicity against human K562 cells after 48 hrs by MTT assay. The series is classed as functional, cell-based. The note with it: K562, 48 h.
A further series concerns NB-4. In words: Cytotoxicity against human NB4 cells after 48 hrs by MTT assay. The format is functional, cell-based. The note with it: NB-4, 48 h.
The test system of series [3] is MDA-MB-231. Briefly: Antitumor activity against human MDA-MB-231 cells xenografted in athymic nude mouse assessed as tumor growth delay at 90 mg/kg, ip qd for 21 days. Also on record: dose 90 mg/kg. The format is functional, organism-based.
A further series addresses T2, Histone deacetylase 8 (Homo sapiens, UniProt Q9BY41).
T2 sequence (Q9BY41 whole entry): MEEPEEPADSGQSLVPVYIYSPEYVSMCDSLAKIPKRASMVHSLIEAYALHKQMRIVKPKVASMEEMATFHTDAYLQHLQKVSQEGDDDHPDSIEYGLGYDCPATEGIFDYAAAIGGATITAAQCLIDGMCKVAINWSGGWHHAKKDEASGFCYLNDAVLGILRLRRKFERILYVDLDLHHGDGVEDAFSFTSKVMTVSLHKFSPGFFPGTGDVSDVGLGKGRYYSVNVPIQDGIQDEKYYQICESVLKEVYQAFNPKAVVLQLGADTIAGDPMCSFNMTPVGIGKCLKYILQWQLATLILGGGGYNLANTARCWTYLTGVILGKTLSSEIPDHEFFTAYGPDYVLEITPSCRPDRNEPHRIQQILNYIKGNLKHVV
Briefly: Inhibition of HDAC8 after 30 mins by fluorescence microplate reader. The essentials:
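HDAC8 mixed with compound at various concentrations, fluorogenic substrate added, 37 °C for 30 min; stopped with developer containing trypsin and TSA. Fluorescence read after 20 min (ex 390/em 460 nm); inhibition relative to control wells, IC50 by regression of concentration/inhibition data; mean ± SD of at least three determinations.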

The subject of series [4] is MDA-MB-231. In words: Cytotoxicity against human MDA-MB-231 cells after 48 hrs by MTT assay. The format is functional, cell-based. The note with it: MDA-MB-231, 48 h.
A short description of series [5]: Cytotoxicity against human ES2 cells after 48 hrs by MTT assay. The note with it: ES-2, 48 h. The series is classed as functional, cell-based.
Series [6] relates to MDA-MB-231. Briefly: Cell cycle arrest in human MDA-MB-231 cells assessed as accumulation at G2 phase at 2 to 5 uM after 48 hrs by flow cytometry analysis. The series is classed as functional, cell-based. (In general: In flow cytometry, cells or beads pass a laser one at a time.)
Series [7] deals with MDA-MB-231. Briefly: Cell cycle arrest in human MDA-MB-231 cells assessed as accumulation at G1 phase at 0.5 uM after 48 hrs by flow cytometry analysis. The format is functional, cell-based.
A short description of series [8]: Cytotoxicity against human fibroblasts after 48 hrs by MTT assay. The format is cell-based. The note with it: fibroblast. The procedure, abridged:
(§1)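 Cells kept in RPMI1640 with 10% FBS, 37 °C, 5% CO₂; seeded day before dosing, grown ≥4 h, treated with a concentration series for 48 h. MTT 0.5% solution added, 4 h further; formazan dissolved in DMSO 15 min, absorbance at 570 nm. Mean of three experiments.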

In series [9] the test system is Mus musculus. Briefly: Toxicity in human MDA-MB-231 cells xenografted athymic nude mouse assessed as signs of toxicity at 90 mg/kg, ip qd for 21 days. The format is organism-based. The note with it: in vivo, 504 h. Further details: dose 90 mg/kg, route intraperitoneal. (In general: In xenograft studies the graft and the host belong to different species.)
The test system of a further series is A549. In words: Cytotoxicity against human A549 cells after 48 hrs by MTT assay. To be noted: A549, 48 h. The series is classed as functional, cell-based. The procedure, abridged:
as §1

For series [10], the system named is Mus musculus. In words: Toxicity in human MDA-MB-231 cells xenografted athymic nude mouse assessed as change in body weight at 90 mg/kg, ip qd for 21 days. The series is classed as organism-based. Also on record: dose 90 mg/kg, route intraperitoneal. To be noted: in vivo, 504 h.

The source made the active and inactive calls. The calls are words filed in the database; no cut-off is given here.

With `CC[C@H](C)[C@@H](CN1Cc2cc(OCC(=O)NO)ccc2C[C@H]1C(=O)Nc1ccc(OC)cc1)NC(=O)CC(C)(C)C`, the IC50 (as a rule, the concentration that inhibits the measured activity by half) in series [1] was found to be 0.158 µM; in the series on HeLa it was 63.5 µM; against Histone deacetylase, 0.297 µM; with HL-60, 25.7 µM; in the series on K562, 10 µM; with NB-4, 5.57 µM. The IC50 at Histone deacetylase 8 was 0.333 µM; in the series with MDA-MB-231 [4] it was 2.54 µM. For the same molecule, the T/C – broadly, the ratio of treated to control – in the series on MDA-MB-231 [2] stood at 87%. The outcome with MDA-MB-231 [3] was Active.

For the molecule `CC[C@H](C)[C@@H](CN1Cc2cc(OCC(=O)NO)ccc2C[C@H]1C(=O)Nc1ccc(OC)cc1)NC(=O)OC(C)(C)C`, the IC50 in [5] turned out to be 7.2 µM; in series [1], 0.094 µM; with HeLa, 29.2 µM; on Histone deacetylase it was 0.447 µM; with HL-60, 42.7 µM; in the series with K562, 7 µM. Further, the IC50 with NB-4 turned out to be 3.87 µM; on Histone deacetylase 8, 0.263 µM; in the series on MDA-MB-231 [4], 2.2 µM. Moreover, the outcome in the series with MDA-MB-231 [6], in the series with MDA-MB-231 [3] and in the series with MDA-MB-231 [7] was Active. The T/C in the series with MDA-MB-231 [2] is reported as 47%.

Take `CC[C@H](C)[C@H](NC(=O)OC(C)(C)C)C(=O)N1Cc2cc(OCC(=O)NO)ccc2C[C@H]1C(=O)Nc1ccc(OC)cc1`: the IC50 in series [5] stood at 5 µM; in [1], 0.047 µM; in the series on HeLa it was 37.1 µM; at Histone deacetylase, 0.058 µM; with HL-60, 47.6 µM; in the series on A549 it was 0.94 µM. The IC50 came to 1.47 µM in the series on K562, 1.5 µM in the series with NB-4, 0.139 µM at Histone deacetylase 8 and 0.79 µM in the series on MDA-MB-231 [4]. The result in the series with MDA-MB-231 [6], in the series on MDA-MB-231 [3] and in the series on MDA-MB-231 [7] was Active. The results for the Activity result (in [8]; with Mus musculus [9]; in the series with Mus musculus [10]) were “Toxic”, “Non-toxic” and “Non-toxic”, respectively. In addition, the T/C in the series with MDA-MB-231 [2] was determined as 63%.

On to `O=C(CCCCCCC(=O)Nc1ccccc1)NO` [VORINOSTAT], for which the Activity entry in the series on Mus musculus [9] and in the series with Mus musculus [10] was “Non-toxic” throughout. Further, the half-inhibitory concentration (IC50) with A549 was determined as 0.74 µM. In addition, the result in the series with MDA-MB-231 [3] was Active.
